Measurements from ChEMBL document CHEMBL4342476, “Identification of RIPK3 Type II Inhibitors Using High-Throughput Mechanistic Studies in Hit Triage” (ACS Med Chem Lett, 2020).

What was measured:
[1] = biological target: Hepatocyte growth factor receptor (Homo sapiens, UniProt P08581); assay: Displacement of fluorescein labeled ATP probe from His/GST-tagged c-Met (unknown origin) incubated for 60 mins by HTRF assay
[2] = biological target: T1, Receptor-interacting serine/threonine-protein kinase 3 (Homo sapiens, UniProt Q9Y572); assay: Displacement of fluorescein labeled ATP probe from full length His/GST-tagged RIPK3 (unknown origin) incubated for 60 mins by HTRF assay
Target sequence in this assay (Q9Y572 whole entry): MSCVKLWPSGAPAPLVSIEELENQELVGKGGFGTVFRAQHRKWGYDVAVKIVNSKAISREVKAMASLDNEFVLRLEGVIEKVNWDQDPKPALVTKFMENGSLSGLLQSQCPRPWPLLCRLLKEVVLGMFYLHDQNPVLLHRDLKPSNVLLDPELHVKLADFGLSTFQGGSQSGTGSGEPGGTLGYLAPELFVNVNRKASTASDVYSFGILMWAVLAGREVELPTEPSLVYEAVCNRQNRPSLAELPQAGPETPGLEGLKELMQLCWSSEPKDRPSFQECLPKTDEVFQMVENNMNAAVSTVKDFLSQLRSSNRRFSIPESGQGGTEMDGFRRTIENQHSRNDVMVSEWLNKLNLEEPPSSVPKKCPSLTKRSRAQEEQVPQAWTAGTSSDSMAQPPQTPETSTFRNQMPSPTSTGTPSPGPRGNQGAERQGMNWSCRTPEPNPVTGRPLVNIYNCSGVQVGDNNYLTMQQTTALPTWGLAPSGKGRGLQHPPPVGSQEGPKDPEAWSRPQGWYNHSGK

[3] = biological target: T2, Receptor-interacting serine/threonine-protein kinase 2 (Homo sapiens, UniProt O43353); assay: Displacement of fluorescein labeled ATP probe from His/GST-tagged RIPK2 (unknown origin) incubated for 60 mins by HTRF assay
T2 sequence (O43353 whole entry): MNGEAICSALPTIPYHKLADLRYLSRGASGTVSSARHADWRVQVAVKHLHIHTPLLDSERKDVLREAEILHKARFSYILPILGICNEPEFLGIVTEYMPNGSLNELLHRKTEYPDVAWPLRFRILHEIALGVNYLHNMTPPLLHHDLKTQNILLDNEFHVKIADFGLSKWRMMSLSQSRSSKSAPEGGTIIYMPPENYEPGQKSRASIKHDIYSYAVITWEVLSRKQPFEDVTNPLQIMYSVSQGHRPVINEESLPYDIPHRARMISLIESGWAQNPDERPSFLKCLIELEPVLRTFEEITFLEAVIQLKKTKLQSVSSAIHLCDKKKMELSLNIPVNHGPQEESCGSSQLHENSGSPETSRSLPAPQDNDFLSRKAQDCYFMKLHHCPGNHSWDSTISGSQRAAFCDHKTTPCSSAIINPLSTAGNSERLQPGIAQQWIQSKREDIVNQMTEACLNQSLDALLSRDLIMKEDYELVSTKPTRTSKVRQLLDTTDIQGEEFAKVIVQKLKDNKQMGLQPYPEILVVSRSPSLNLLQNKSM

[4] = biological target: T3, Receptor-interacting serine/threonine-protein kinase 1 (Homo sapiens, UniProt Q13546); assay: Displacement of fluorescein labeled ATP probe from His/GST-tagged RIPK1 (unknown origin) incubated for 60 mins by HTRF assay
T3 sequence (Q13546 whole entry): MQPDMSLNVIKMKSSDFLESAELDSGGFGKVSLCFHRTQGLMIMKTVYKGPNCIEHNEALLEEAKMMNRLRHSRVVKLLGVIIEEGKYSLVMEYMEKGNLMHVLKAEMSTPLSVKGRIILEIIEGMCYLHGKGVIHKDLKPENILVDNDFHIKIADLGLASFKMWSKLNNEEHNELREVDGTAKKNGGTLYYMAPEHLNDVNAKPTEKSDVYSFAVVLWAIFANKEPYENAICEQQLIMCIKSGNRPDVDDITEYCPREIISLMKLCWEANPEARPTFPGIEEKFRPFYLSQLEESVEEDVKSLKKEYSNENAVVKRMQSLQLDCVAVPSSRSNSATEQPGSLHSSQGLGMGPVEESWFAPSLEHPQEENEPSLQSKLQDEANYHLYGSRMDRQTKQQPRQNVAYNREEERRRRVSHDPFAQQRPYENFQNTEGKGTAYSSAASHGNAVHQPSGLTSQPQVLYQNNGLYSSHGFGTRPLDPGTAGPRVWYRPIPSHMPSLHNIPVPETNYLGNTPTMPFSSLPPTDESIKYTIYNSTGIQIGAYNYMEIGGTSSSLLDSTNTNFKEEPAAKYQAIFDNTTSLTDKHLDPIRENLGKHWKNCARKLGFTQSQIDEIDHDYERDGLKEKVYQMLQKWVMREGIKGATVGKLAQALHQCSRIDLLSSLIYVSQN

Homo sapiens [5] = species: Homo sapiens; assay: (§1) Selectivity index, ratio of IC50 for displacement of fluorescein labeled ATP probe from His/GST-tagged c-Met (unknown origin) incubated for 60 mins by HTRF assay to IC50 for displacement of fluorescein labeled ATP probe from full length His/GST-tagged RIPK3 (unknown origin) incubated for 60 mins by HTRF assay
Homo sapiens [6] = species: Homo sapiens; assay: as §1, with “RIPK1” for “c-Met”
[7] = biological target: T1, Receptor-interacting serine/threonine-protein kinase 3; assay: Displacement of fluorescein labeled probe from full length human GST-tagged RIPK3 expressed in Sf9 cells incubated for 60 mins by HTRF assay
Target sequence in this assay (Q9Y572 whole entry): as the sequence (Q9Y572 whole entry) above

[8] = biological target: T2, Receptor-interacting serine/threonine-protein kinase 2; assay: Displacement of fluorescein labeled probe from full length human GST-tagged RIPK2 expressed in Sf9 cells incubated for 60 mins by HTRF assay
[9] = biological target: T3, Receptor-interacting serine/threonine-protein kinase 1; assay: Displacement of fluorescein labeled probe from full length human GST-tagged RIPK1 expressed in Sf9 cells incubated for 60 mins by HTRF assay
[10] = biological target: T1, Receptor-interacting serine/threonine-protein kinase 3; assay: Time dependent inhibition of full length His/GST-tagged RIPK3 (unknown origin) measured every 5 mins for 60 mins in presence of fluorescein labeled probe by HTRF assay relative to control
How it was run: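 Active full-length RIPK3 was preformed as a complex with the fluorescent probe and antibody. Inhibitor was then added as an 11-point concentration-response series, with HTRF read at 5 and 60 min. Time dependency was scored as the fold shift in IC50 between the two reads; ≥5-fold flagged possible slow binding.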
Target sequence in this assay (Q9Y572 whole entry, looked up): as the sequence (Q9Y572 whole entry) above

[11] = biological target: T1, Receptor-interacting serine/threonine-protein kinase 3; assay: Time dependent inhibition of full length His/GST-tagged RIPK3 (unknown origin) measured every 5 mins for 60 mins in presence of fluorescein labeled probe by HTRF assay relative to control; conditions: 1 h
Target sequence in this assay (Q9Y572 whole entry, looked up): as the sequence (Q9Y572 whole entry) above

[12] = biological target: T1, Receptor-interacting serine/threonine-protein kinase 3; assay: as above; conditions: 1 h; remark: listed apart in the source
Target sequence in this assay (Q9Y572 whole entry, looked up): as the sequence (Q9Y572 whole entry) above

[13] = biological target: T3, Receptor-interacting serine/threonine-protein kinase 1; assay: Displacement of fluorescein labeled ATP probe from full length His/GST-tagged RIPK1 (unknown origin) incubated for 60 mins by HTRF assay
[14] = Selectivity index, ratio of IC50 for displacement of fluorescein labeled ATP probe from His/GST-tagged RIPK1 (unknown origin) incubated for 60 mins by HTRF assay to IC50 for displacement of fluorescein labeled ATP probe from His/GST-tagged c-Met (unknown origin) incubated for 60 mins by HTRF assay; conditions: human, 1 h
[15] = Selectivity index, ratio of IC50 for displacement of fluorescein labeled ATP probe from His/GST-tagged RIPK2 (unknown origin) incubated for 60 mins by HTRF assay to IC50 for displacement of fluorescein labeled ATP probe from His/GST-tagged c-Met (unknown origin) incubated for 60 mins by HTRF assay; conditions: human, 1 h
[16] = biological target: Mitogen-activated protein kinase 14 (Homo sapiens, UniProt Q16539); assay: Binding affinity to p38alpha (unknown origin); format: ADME
Sequence of Mitogen-activated protein kinase 14 (Q16539 whole entry): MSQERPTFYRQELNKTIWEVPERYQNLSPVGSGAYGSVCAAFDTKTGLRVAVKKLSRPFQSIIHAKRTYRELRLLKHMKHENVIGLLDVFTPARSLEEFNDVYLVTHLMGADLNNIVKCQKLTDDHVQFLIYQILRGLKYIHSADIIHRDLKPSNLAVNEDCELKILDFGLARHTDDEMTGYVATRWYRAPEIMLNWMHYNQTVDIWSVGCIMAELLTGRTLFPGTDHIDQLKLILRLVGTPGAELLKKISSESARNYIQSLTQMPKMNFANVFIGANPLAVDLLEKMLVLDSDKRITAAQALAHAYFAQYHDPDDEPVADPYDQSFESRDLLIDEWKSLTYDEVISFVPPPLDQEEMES

Sequence of Hepatocyte growth factor receptor (P08581 whole entry): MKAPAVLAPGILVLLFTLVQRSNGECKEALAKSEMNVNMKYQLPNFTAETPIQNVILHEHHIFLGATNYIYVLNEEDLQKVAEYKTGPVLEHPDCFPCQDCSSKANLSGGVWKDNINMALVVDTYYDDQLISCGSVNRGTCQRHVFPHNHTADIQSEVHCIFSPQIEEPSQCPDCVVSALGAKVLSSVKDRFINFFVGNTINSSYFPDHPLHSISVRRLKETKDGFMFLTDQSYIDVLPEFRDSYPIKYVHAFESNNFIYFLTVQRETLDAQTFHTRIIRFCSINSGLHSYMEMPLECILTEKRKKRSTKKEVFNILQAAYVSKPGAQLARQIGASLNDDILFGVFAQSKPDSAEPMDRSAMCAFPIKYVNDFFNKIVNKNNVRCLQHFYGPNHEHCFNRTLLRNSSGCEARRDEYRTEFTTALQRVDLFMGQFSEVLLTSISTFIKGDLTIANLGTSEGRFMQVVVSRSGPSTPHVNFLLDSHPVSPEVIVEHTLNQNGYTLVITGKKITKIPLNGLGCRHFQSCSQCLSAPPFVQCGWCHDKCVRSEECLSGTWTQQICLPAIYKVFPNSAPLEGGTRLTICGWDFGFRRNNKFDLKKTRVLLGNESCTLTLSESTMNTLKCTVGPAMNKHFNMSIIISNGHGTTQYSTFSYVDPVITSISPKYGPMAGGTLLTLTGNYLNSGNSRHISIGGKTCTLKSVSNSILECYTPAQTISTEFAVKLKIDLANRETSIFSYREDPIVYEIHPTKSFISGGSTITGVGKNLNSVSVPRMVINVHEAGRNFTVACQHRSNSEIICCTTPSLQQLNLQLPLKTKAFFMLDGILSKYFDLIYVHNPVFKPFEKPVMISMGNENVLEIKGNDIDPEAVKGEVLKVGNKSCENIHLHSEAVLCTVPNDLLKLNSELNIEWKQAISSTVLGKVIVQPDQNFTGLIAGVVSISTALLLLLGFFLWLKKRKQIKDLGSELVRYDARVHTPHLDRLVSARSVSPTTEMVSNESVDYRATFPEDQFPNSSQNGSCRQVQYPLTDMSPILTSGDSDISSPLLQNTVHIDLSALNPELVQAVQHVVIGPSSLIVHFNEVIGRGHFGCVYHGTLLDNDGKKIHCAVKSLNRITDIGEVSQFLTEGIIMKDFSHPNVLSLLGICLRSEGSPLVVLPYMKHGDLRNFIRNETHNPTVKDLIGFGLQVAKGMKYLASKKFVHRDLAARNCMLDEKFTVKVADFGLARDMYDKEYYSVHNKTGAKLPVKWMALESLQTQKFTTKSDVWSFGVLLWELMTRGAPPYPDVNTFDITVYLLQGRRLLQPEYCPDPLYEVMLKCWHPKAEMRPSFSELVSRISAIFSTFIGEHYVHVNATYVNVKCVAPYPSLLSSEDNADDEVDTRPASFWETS

| SMILES | IC50 [1] [nM] | IC50 [2] [nM] | IC50 [3] [µM] | IC50 [4] [µM] | also measured |
| --- | --- | --- | --- | --- | --- |
| Cc1c(NC(=O)c2cccn(-c3ccc(F)cc3)c2=O)ccc(Oc2ccnc(NC(=O)C3CC3)c2)c1C | 1100 | 91 | > 10 | 5.5 | Ratio IC50 (Homo sapiens [5]): 100 |
| O=C(Nc1ccc(Oc2ccnc(NC(=O)C3CC3)c2)c(F)c1)c1cccn(-c2ccc(F)cc2)c1=O | 2.5 | 2.9 | 1.8 | 0.18 | Ratio IC50 (Homo sapiens [6]): 38 |
| Nc1ccc(C#Cc2c(Oc3ccc(NC(=O)c4cccn(-c5ccc(F)cc5)c4=O)cc3F)ccnc2N)nc1 | – | – | – | – | IC50 [7]: 0.3 nM; IC50 [8]: 2400 nM; IC50 [9]: 0.31 µM; fold change (FC) [10]: 6; fold change (FC) [11]: 6; fold change (FC) [12]: 6 |
| Cc1cc(NC(=O)c2cccn(-c3ccc(F)cc3)c2=O)ccc1Oc1ccnc(NC(=O)C2CC2)c1 | 6.3 | 8 | 0.68 | 0.2 | – |
| O=C(Nc1ccc(Oc2ccncc2)c2ccccc12)c1cccn(-c2ccc(F)cc2)c1=O | 12000 | 50 | > 15 | > 15 | Activity [16]: Active |
| O=C(Nc1ccc(Oc2ccnc3[nH]ccc23)c(F)c1)c1cccn(-c2ccc(F)cc2)c1=O | – | 180 | > 15 | 1.5 | – |
| Cc1ccc(COC(=O)Nc2cc(-c3cc4c([nH]3)CCNC4=O)ccn2)cc1 | – | – | – | – | IC50 [7]: 270 nM; IC50 [8]: 50 nM; IC50 [9]: 17 µM; fold change (FC) [11]: 2 |

Continued, in another order:

| IC50 [1] [nM] | IC50 [2] [nM] | IC50 [3] [µM] | IC50 [4] [µM] | SMILES | also measured |
| --- | --- | --- | --- | --- | --- |
| 18 | 400 | > 15 | > 15 | O=C(Nc1ccc(Oc2ccncc2)c(F)c1)c1cccn(-c2ccc(F)cc2)c1=O | – |
| 4500 | > 15000 | > 15 | > 15 | O=C(Nc1ccc(Oc2ccncc2)c(F)c1)c1cccc(-c2ccc(F)cc2)c1 | – |
| > 1500 | 180 | > 15 | – | Cc1c(NC(=O)c2cccn(-c3ccc(F)cc3)c2=O)ccc(Oc2ccncc2)c1C | IC50 [13]: > 15000 nM; Ratio IC50 (Homo sapiens [5]): > 10; Ratio IC50 [14]: > 10; Ratio IC50 [15]: > 10 |
| 300 | 88 | 3.1 | 11 | Cc1cc(NC(=O)c2cccn(-c3ccc(F)cc3)c2=O)cc(C)c1Oc1ccnc(NC(=O)C2CC2)c1 | – |
| – | 16 | 3 | – | CC#Cc1c(Oc2ccc(NC(=O)c3cccn(-c4ccc(F)cc4)c3=O)cc2F)ccnc1N | IC50 [13]: 600 nM |
| 500 | 320 | 13 | > 15 | Cc1cc(NC(=O)c2cccn(-c3ccc(F)cc3)c2=O)cc(C)c1Oc1ccncc1 | – |
